Laboratory results as given in ChEMBL document CHEMBL1137588, “An evaluation of 3,4-methylenedioxy phenyl replacements in the aminopiperidine chromone class of MCHr1 antagonists” (Bioorg Med Chem Lett, 2007).
Each block holds one compound with its values, some of them ahead of it.

Assays:
[1] = biological target: Melanin-concentrating hormone receptor 1 (Homo sapiens, UniProt Q99705); assay: Displacement of 125I-MCH from MCH-R1 expressed in IMR-32 cells; format: cell-based
[2] = biological target: Melanin-concentrating hormone receptor (Homo sapiens, UniProt Q969V1+Q99705); assay: Inhibition of MCH-mediated calcium release in IMR-32 cells; format: functional, cell-based
[3] = biological target: Voltage-gated inwardly rectifying potassium channel KCNH2 (Homo sapiens, UniProt Q12809)
[4] = biological target: hERG versus MCH receptor (Homo sapiens, UniProt Q12809+Q969V1); assay: in vitro
[5] = biological target: Beta-2 adrenergic receptor (Homo sapiens) (UniProt P07550); assay: Inhibition of adrenergic beta 2 receptor at 10uM
[6] = biological target: Muscarinic acetylcholine receptor M2 (Homo sapiens) (UniProt P08172); assay: Inhibition of human muscarinic M2 receptor at 10uM
[7] = biological target: 5-hydroxytryptamine receptor 1A (Homo sapiens) (UniProt P08908); assay: Inhibition of human serotonin 5HT1A receptor at 10uM
[8] = biological target: Muscarinic acetylcholine receptor M1 (Homo sapiens) (UniProt P11229); assay: Inhibition of human muscarinic M1 receptor at 10uM
[9] = biological target: D(1A) dopamine receptor (Homo sapiens) (UniProt P21728); assay: Inhibition of human dopamine D1 receptor at 10uM
[10] = biological target: Sodium-dependent noradrenaline transporter (Homo sapiens) (UniProt P23975); assay: Inhibition of human norepinephrine transporter receptor at 10uM
[11] = biological target: Histamine H2 receptor (Homo sapiens) (UniProt P25021); assay: Inhibition of histamine H2 receptor at 10uM
[12] = biological target: 5-hydroxytryptamine receptor 1B (Homo sapiens) (UniProt P28222); assay: Inhibition of serotonin 5HT1B receptor at 10uM
[13] = biological target: 5-hydroxytryptamine receptor 2A (Homo sapiens) (UniProt P28223); assay: Inhibition of human serotonin 5HT2A receptor at 10uM
[14] = biological target: Adenosine receptor A1 (Homo sapiens) (UniProt P30542); assay: Inhibition of human adenosine A1 receptor at 10uM
[15] = biological target: Histamine H1 receptor (Homo sapiens) (UniProt P35367); assay: Inhibition of histamine H1 receptor at 10uM
[16] = biological target: Kappa-type opioid receptor (Homo sapiens) (UniProt P41145); assay: Inhibition of human kappa opioid receptor at 10uM
[17] = biological target: Sodium-dependent dopamine transporter (Homo sapiens) (UniProt Q01959); assay: Inhibition of human dopamine transporter at 10uM
[18] = biological target: Sigma non-opioid intracellular receptor 1 (Homo sapiens) (UniProt Q99720); assay: Inhibition of sigma receptor at 10uM
[19] = biological target: Cytochrome P450 3A4 (Homo sapiens, UniProt P08684); assay: Inhibition of CYP3A4; format: ADME
Outline: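 Human hepatic microsomes; CYP3A4 activity followed as oxidation of [3H]-terfenadine. IC50 taken as the compound concentration giving competitive inhibition of this oxidation.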

[20] = biological target: Adrenergic receptor alpha-1 (Homo sapiens) (UniProt P35348+P25100+P35368); assay: Inhibition of adrenergic alpha 1 receptor at 10uM; format: protein assay
[21] = biological target: L-type calcium channel (Homo sapiens, UniProt O60840+Q01668+Q13698+Q13936); assay: Inhibition of L-type calcium channel at 10uM; format: protein assay
[22] = biological target: Adrenergic receptor alpha-2 (Homo sapiens) (UniProt P08913+P18825+P18089); assay: Inhibition of adrenergic alpha 2 receptor at 10uM; format: protein assay
[23] = Inhibition of calcium-activated potassium (SK) channel at 10uM
[24] = Inhibition of sodium channel at 10uM

Melanin-concentrating hormone receptor 1, sequence (Q99705 whole entry): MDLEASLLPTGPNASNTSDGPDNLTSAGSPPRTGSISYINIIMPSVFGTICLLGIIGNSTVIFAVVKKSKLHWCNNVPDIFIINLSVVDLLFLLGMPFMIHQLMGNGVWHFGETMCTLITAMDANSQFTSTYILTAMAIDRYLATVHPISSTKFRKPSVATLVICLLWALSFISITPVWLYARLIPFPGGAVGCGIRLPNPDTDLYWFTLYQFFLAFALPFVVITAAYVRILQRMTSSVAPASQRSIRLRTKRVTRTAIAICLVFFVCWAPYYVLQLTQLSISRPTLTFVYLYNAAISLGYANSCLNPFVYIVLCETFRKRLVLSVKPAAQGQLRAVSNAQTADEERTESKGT
Sodium-dependent dopamine transporter (Homo sapiens), sequence (Q01959 whole entry): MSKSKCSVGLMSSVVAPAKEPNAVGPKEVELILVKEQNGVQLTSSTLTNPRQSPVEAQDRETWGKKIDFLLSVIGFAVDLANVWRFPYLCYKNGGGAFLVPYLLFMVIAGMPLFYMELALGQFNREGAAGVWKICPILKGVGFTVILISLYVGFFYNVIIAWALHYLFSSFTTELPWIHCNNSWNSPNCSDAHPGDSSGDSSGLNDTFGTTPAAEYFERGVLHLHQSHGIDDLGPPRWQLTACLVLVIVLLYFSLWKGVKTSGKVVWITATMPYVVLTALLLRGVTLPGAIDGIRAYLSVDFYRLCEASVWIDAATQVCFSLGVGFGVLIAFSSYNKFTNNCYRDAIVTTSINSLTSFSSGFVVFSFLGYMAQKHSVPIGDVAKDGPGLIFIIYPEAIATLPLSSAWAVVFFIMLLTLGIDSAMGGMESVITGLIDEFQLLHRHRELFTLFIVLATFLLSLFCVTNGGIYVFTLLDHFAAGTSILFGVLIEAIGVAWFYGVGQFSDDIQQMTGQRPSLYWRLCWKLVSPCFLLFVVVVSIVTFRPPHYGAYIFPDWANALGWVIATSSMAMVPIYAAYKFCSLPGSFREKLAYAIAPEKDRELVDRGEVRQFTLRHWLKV
Sigma non-opioid intracellular receptor 1 (Homo sapiens), sequence (Q99720 whole entry): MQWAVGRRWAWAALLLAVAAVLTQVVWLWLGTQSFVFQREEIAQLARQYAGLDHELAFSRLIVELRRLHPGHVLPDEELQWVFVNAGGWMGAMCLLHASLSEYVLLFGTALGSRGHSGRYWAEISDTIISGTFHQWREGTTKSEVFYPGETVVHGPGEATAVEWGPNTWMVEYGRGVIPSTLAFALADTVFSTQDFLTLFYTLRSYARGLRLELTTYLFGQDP
Adenosine receptor A1 (Homo sapiens), sequence (P30542 whole entry): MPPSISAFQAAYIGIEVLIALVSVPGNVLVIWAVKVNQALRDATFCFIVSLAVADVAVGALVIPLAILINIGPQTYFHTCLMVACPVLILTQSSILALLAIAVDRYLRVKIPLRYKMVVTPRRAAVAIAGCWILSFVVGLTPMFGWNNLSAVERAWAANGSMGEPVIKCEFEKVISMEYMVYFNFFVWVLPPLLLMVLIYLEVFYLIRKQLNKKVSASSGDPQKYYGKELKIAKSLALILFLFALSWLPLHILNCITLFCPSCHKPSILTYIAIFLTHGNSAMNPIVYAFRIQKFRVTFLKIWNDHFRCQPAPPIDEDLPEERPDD
Voltage-gated inwardly rectifying potassium channel KCNH2, sequence (Q12809 whole entry): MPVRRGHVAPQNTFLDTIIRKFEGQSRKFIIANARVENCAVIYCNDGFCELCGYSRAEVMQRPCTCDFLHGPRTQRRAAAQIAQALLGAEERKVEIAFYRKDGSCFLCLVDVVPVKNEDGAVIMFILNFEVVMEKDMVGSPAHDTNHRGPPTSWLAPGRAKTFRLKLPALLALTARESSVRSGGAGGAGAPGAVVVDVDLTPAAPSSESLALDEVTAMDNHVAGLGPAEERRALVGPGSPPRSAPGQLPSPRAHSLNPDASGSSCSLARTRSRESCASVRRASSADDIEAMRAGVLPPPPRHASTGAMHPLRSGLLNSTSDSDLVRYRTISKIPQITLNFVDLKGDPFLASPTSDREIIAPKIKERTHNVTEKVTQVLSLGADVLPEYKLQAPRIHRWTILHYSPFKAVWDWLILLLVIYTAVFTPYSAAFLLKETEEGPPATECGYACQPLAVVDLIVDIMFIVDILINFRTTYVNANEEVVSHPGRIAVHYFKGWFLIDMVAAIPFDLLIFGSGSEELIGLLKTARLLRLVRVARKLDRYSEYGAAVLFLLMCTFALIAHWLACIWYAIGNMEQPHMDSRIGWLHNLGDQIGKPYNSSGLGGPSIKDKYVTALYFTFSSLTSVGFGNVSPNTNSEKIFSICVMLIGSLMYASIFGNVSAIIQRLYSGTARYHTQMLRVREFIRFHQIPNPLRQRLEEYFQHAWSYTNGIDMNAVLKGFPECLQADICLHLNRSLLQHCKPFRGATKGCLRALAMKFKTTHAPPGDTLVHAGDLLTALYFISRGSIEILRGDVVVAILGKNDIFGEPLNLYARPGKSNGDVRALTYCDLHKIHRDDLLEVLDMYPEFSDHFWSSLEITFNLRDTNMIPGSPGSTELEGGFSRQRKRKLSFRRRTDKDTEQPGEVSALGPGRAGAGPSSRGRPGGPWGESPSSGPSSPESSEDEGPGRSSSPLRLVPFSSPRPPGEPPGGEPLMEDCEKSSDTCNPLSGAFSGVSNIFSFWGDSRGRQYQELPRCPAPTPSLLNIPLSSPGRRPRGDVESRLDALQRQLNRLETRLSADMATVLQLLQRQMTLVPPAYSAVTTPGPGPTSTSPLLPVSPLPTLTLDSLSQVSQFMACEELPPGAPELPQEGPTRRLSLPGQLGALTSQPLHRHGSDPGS
Histamine H1 receptor (Homo sapiens), sequence (P35367 whole entry): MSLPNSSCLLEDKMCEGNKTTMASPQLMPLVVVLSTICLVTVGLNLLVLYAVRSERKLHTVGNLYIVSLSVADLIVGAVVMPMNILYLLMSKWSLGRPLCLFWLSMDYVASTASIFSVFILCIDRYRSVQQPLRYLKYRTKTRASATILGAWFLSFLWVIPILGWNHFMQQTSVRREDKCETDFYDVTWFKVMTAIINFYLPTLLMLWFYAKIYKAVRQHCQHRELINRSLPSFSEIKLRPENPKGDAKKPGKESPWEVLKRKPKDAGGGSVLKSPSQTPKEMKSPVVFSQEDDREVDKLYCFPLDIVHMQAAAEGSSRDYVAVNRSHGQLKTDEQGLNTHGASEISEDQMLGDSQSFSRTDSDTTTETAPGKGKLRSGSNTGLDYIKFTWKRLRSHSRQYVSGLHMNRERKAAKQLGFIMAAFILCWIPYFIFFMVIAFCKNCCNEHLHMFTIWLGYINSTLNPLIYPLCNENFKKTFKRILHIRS
5-hydroxytryptamine receptor 1A (Homo sapiens), sequence (P08908 whole entry): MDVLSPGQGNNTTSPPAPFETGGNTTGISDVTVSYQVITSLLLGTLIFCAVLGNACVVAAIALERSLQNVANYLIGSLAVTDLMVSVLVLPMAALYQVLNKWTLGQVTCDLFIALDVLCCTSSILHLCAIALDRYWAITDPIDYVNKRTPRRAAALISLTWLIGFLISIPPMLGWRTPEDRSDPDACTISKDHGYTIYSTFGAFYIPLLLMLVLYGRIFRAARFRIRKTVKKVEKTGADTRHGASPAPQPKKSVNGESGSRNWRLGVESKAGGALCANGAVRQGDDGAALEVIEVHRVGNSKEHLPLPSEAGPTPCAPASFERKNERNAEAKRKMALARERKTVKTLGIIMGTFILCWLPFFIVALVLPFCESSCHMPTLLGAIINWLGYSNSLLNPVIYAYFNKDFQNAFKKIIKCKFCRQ
5-hydroxytryptamine receptor 1B (Homo sapiens), sequence (P28222 whole entry): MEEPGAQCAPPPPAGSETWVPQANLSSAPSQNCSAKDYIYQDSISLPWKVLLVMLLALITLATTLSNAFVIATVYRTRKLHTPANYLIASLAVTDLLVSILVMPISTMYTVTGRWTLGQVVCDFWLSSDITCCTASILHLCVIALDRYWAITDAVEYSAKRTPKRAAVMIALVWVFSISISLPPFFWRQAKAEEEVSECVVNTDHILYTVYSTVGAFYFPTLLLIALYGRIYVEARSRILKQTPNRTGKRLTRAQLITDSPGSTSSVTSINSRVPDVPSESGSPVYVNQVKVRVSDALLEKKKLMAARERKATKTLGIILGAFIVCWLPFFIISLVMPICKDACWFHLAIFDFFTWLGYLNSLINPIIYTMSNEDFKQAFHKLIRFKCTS
Muscarinic acetylcholine receptor M2 (Homo sapiens), sequence (P08172 whole entry): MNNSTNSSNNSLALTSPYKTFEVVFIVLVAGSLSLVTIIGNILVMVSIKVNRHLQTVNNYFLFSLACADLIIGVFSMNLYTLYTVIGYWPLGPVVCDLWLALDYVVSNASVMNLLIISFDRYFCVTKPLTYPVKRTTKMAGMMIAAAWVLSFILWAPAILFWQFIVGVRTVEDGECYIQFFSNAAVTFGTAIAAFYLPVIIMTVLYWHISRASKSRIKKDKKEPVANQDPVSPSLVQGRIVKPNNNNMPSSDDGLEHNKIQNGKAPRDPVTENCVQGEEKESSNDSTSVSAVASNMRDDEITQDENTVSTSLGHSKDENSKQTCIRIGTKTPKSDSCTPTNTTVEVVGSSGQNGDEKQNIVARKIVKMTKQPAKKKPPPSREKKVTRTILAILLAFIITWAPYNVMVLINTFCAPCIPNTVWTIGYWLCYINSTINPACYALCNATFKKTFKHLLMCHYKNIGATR
Kappa-type opioid receptor (Homo sapiens), sequence (P41145 whole entry): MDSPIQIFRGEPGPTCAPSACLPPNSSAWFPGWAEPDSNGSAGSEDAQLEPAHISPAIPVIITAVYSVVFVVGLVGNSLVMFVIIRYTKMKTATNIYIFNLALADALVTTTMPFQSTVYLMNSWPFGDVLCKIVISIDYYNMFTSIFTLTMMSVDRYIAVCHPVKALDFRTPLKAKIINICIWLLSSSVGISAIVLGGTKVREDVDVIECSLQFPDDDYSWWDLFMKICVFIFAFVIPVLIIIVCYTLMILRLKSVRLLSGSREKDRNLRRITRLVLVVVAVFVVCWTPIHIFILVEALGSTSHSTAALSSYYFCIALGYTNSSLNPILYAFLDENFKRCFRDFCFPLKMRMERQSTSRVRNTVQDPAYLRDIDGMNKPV

SMILES: O=C(NC1CCN(Cc2ccc3ncoc3c2)CC1)c1cc(=O)c2ccc(F)cc2o1
IC50 [1]: 10 nM
IC50 [2]: 106 nM

SMILES: O=C(NC1CCN(Cc2ccc3c(c2)OCO3)CC1)c1cc(=O)c2ccc(F)cc2o1
inhibition [5]: 21%
inhibition [6]: 42%
inhibition [7]: 48%
inhibition [8]: 55%
inhibition [9]: 43%
inhibition [10]: 48%
inhibition [11]: 16%
inhibition [12]: -6%
inhibition [13]: 17%
inhibition [14]: 8%
inhibition [15]: 65%
inhibition [16]: 66%
inhibition [17]: 26%
inhibition [18]: 104%
IC50 [19]: 23500 nM
inhibition [20]: 32%
inhibition at 10 µM [21]: 31%
inhibition [22]: 18%

SMILES: CC(=O)Nc1cccc(CN2CCC(NC(=O)c3cc(=O)c4ccc(F)cc4o3)CC2)c1
IC50 [1]: 47 nM
IC50 [2]: 551 nM

SMILES: O=C1COc2cc(CN3CCC(NC(=O)c4cc(=O)c5ccc(F)cc5o4)CC3)ccc2N1
IC50 [1]: 166 nM
IC50 [2]: 2410 nM

The next lines start with results.

IC50 [1]: 43 nM
IC50 [2]: 569 nM
SMILES: O=C(NC1CCN(Cc2ccc3oc(=O)[nH]c3c2)CC1)c1cc(=O)c2ccc(F)cc2o1

IC50 [2]: > 10000 nM
SMILES: CC(=O)Nc1ccc(CN2CCC(NC(=O)c3cc(=O)c4ccc(F)cc4o3)CC2)cc1

IC50 [1]: 3 nM
IC50 [2]: 44 nM
SMILES: Cn1c(=O)ccc2ccc(CN3CCC(NC(=O)c4cc(=O)c5ccc(F)cc5o4)CC3)cc21
IC50 [3]: 47400 nM
selectivity ratio [4]: 1030

IC50 [1]: 5 nM
IC50 [2]: 66 nM
SMILES: O=C(NC1CCN(Cc2ccc3cc[nH]c3c2)CC1)c1cc(=O)c2ccc(F)cc2o1

IC50 [1]: 1270 nM
IC50 [2]: > 10000 nM
SMILES: CCc1nc2ccc(CN3CCC(NC(=O)c4cc(=O)c5ccc(F)cc5o4)CC3)cc2o1
IC50 [3]: 26700 nM
selectivity ratio [4]: 2

inhibition [5]: 16%
inhibition [6]: 15%
inhibition [7]: 25%
inhibition [8]: 16%
inhibition [9]: 7%
inhibition [10]: 45%
inhibition [11]: 21%
inhibition [12]: 5%
inhibition [13]: -10%
inhibition [14]: 11%
inhibition [15]: 36%
inhibition [16]: 43%
inhibition [17]: 67%
inhibition [18]: 37%
IC50 [1]: 1 nM
inhibition [20]: 13%
inhibition [23]: 17%
inhibition [24]: 72%
inhibition at 10 µM [21]: 10%
IC50 [2]: 46 nM
inhibition [22]: 28%
SMILES: O=C(NC1CCN(Cc2ccc3ccc(=O)oc3c2)CC1)c1cc(=O)c2ccc(F)cc2o1
